{
  "source": "ChEMBL document CHEMBL3286371",
  "about": "“wALADin benzimidazoles differentially modulate the function of porphobilinogen synthase orthologs” (J Med Chem, 2014)",
  "key": {"[1]": {"biological_target": "Delta-aminolevulinic acid dehydratase (Pseudomonas aeruginosa (strain ATCC 15692 / PAO1 / 1C / PRS 101 / LMG12228)) (UniProt Q59643)", "sequence (Q59643 whole entry)": "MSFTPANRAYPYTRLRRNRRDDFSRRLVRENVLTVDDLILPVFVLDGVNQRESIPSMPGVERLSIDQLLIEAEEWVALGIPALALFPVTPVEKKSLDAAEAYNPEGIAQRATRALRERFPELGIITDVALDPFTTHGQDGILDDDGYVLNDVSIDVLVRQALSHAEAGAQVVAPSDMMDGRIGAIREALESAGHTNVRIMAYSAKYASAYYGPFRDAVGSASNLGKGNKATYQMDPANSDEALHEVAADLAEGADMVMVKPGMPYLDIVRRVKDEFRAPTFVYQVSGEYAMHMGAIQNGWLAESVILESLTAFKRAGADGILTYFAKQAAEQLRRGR", "experiment": "Stimulation of Pseudomonas aeruginosa PAO1 recombinant PBGS using 5-ALA as substrate relative to control", "how_it_was_run": "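His-tagged PaPBGS at 150 nM subunit in 100 mM Tris-HCl pH 8.0 with 1 mM MgCl2, 100 mM KCl and 0.2 mM 5-ALA, 10 min at 36 °C, with turnover at most 30%. Porphobilinogen read with Ehrlich's reagent. Activity normalized to 6.7% DMSO control as 100%. EC50 from variable-slope agonist fit.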"}, "[2]": {"experiment": "Stimulation of Toxoplasma gondii recombinant PBGS using 5-ALA as substrate", "how_it_was_run": "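T. gondii PBGS, expressed from pET-21b in BL21 E. coli and purified, at 250 nM subunit in 100 mM Tris-HCl pH 8.0 with 1 mM MgCl2, 5 mM DTT and 0.2 mM 5-ALA, 20 min at 36 °C. Porphobilinogen detected with Ehrlich's reagent. Activity normalized to 6.7% DMSO control. EC50 by variable-slope agonist fit.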"}, "[3]": {"biological_target": "T1, Delta-aminolevulinic acid dehydratase (Escherichia coli (strain K12)) (UniProt P0ACB2)", "T1 sequence (whole entry)": "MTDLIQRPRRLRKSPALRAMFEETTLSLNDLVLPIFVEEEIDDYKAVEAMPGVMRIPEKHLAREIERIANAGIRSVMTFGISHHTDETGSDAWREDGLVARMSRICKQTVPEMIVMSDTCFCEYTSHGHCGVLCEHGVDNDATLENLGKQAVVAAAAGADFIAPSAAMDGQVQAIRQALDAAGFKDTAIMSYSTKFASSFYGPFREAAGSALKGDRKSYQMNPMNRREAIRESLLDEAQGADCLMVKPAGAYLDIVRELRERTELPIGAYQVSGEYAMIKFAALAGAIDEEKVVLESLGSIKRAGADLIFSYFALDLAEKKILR", "experiment": "Inhibition of Escherichia coli recombinant PBGS using 5-ALA as substrate at 50 to 200 uM at pH 7 to 8.5 by buffer scan assay"}, "[4]": {"biological_target": "Delta-aminolevulinic acid dehydratase (Pseudomonas aeruginosa (strain ATCC 15692 / PAO1 / 1C / PRS 101 / LMG12228)) (UniProt Q59643)", "experiment": "Stimulation of Pseudomonas aeruginosa PAO1 recombinant PBGS using 5 mM 5-ALA as substrate assessed as increase in Vmax at 50 to 200 uM at pH 8 by buffer scan assay in presence of 1 mM MgCl2 and 1 to 1000 mM KCl"}, "[5]": {"biological_target": "Delta-aminolevulinic acid dehydratase (Yersinia enterocolitica W22703) (UniProt F4MUJ9)", "sequence (F4MUJ9 as listed by the source)": "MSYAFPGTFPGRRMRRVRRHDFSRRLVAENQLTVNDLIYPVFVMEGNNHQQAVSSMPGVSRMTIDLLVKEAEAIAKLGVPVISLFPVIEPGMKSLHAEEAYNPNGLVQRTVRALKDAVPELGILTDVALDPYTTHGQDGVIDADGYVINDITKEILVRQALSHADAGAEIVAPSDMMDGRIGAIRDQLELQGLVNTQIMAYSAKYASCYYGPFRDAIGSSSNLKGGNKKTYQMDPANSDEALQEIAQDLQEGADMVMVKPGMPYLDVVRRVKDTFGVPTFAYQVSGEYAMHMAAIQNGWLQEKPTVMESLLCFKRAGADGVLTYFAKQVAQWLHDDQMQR", "experiment": "Stimulation of Yersinia enterocolitica recombinant PBGS expressed in Escherichia coli at 125 to 2000 uM by nondenaturing PAGE analysis in presence of Mg2+ and K+", "how_it_was_run": "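YePBGS (2 μg) preincubated 20 min at 37 °C in BTP pH 8.0 buffer with K+, Mg2+ and wALADin1. Run on 7.5% nondenaturing PAGE; Coomassie stain and in-gel activity (100 mM KCl, 10 mM MgCl2, 500 μM 5-ALA) read with Ehrlich's reagent.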"}, "[6]": {"biological_target": "T2, Delta-aminolevulinic acid dehydratase (Drosophila melanogaster, UniProt Q9VTV9)", "T2 sequence (Q9VTV9 whole entry)": "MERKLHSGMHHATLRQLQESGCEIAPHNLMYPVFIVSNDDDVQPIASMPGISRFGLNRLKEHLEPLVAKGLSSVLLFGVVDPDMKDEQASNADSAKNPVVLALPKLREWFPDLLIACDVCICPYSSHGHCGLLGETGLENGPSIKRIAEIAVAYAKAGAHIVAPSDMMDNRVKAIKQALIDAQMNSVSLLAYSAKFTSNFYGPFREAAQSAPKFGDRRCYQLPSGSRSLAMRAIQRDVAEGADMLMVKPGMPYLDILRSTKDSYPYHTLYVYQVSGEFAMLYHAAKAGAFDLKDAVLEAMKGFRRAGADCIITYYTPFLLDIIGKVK", "experiment": "Inhibition of Drosophila melanogaster recombinant PBGS using 5-ALA as substrate"}, "[7]": {"biological_target": "Delta-aminolevulinic acid dehydratase (Pseudomonas aeruginosa (strain ATCC 15692 / PAO1 / 1C / PRS 101 / LMG12228)) (UniProt Q59643)", "experiment": "Inhibition of Pseudomonas aeruginosa PAO1 recombinant PBGS assessed as inhibition of octamer-inducing effect of Mg2+ by nondenaturing PAGE analysis", "how_it_was_run": "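PaPBGS (3 μg) preincubated 20 min at 37 °C in assay buffer with 1 mM Mg2+, 100 mM K+ and wALADin1, no 5-ALA. Run on 7.5% nondenaturing PAGE at 4 °C for 15–20 h. Coomassie for oligomer state; in-gel activity with 500 μM 5-ALA stained with Ehrlich's reagent.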"}, "[8]": {"biological_target": "Delta-aminolevulinic acid dehydratase (Pseudomonas aeruginosa (strain ATCC 15692 / PAO1 / 1C / PRS 101 / LMG12228)) (UniProt Q59643)", "experiment": "Stimulation of Pseudomonas aeruginosa PAO1 recombinant PBGS using 5 mM 5-ALA as substrate assessed as effect on Km at 50 to 200 uM at pH 8 by Michaelis-Menten plot analysis in presence of MgCl2", "how_it_was_run": "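Mg2+ or substrate response curves recorded with and without wALADin1; VMAX, KM and Mg2+ affinity derived from the fits.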"}, "[9]": {"biological_target": "Delta-aminolevulinic acid dehydratase (Yersinia enterocolitica W22703) (UniProt F4MUJ9)", "experiment": "Inhibition of Yersinia enterocolitica recombinant PBGS expressed in Escherichia coli using 5-ALA as substrate at 50 to 200 uM at pH 7 to 8.5 by buffer scan assay"}, "[10]": {"biological_target": "Delta-aminolevulinic acid dehydratase (Pseudomonas aeruginosa (strain ATCC 15692 / PAO1 / 1C / PRS 101 / LMG12228)) (UniProt Q59643)", "experiment": "Stimulation of Pseudomonas aeruginosa PAO1 recombinant PBGS assessed as stabilization of octameric form at 250 uM at pH 7 to 8.5 by nondenaturing PAGE analysis in presence of Mg2+ and K+"}, "[11]": {"biological_target": "T3, Delta-aminolevulinic acid dehydratase, chloroplastic (Pisum sativum) (UniProt P30124)", "T3 sequence (whole entry)": "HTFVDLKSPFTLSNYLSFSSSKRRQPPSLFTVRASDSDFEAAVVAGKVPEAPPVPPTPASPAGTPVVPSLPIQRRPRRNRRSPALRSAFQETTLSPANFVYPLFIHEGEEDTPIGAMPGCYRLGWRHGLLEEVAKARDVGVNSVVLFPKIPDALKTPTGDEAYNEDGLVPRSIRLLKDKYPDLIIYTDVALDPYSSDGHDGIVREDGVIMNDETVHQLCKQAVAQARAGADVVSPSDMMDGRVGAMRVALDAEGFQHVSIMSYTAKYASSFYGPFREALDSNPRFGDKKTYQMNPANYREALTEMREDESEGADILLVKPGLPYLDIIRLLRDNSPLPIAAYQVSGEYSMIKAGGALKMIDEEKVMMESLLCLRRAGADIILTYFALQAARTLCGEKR", "experiment": "Partial competitive inhibition of Pisum sativum PBGS using 5-ALA as substrate at 6.25 to 100 uM in presence of MgCl2", "conditions": "Lathyrus oleraceus"}},
  "note": "Calls of active or inactive are those of the source. The rule behind the calls is not given here.",
  "data": [
    {"smiles": "O=C(O)c1ccc2c(c1)nc(CCNC(=O)c1cccs1)n2Cc1cccc(C(F)(F)F)c1", "values": [
      {"measurement": "Smax", "setting": "[1]", "value": 123, "unit": "%"},
      {"measurement": "EC50", "setting": "[2]", "value": 95, "unit": "µM"},
      {"measurement": "inhibition", "setting": "[3]", "value": "Active"},
      {"measurement": "Activity", "setting": "[4]", "value": "Active"},
      {"measurement": "Activity", "setting": "[5]", "value": "inactive"},
      {"measurement": "IC50", "setting": "[6]", "value": 1110, "unit": "µM"},
      {"measurement": "inhibition", "setting": "[7]", "value": "Dose-dependent effect"},
      {"measurement": "Activity", "setting": "[8]", "value": "inactive"},
      {"measurement": "inhibition", "setting": "[9]", "value": "Active"},
      {"measurement": "Activity", "setting": "[10]", "value": "Active"},
      {"measurement": "inhibition", "setting": "[11]", "value": "Active"}
    ]}
  ]
}
